The list is not random: actives were taken first. Their share in the collection is about 4.6%.
OX1R antag-1: OX1R (HCRTR1) antagonists, primary screen, fluorescence, CHO/OX1R cells, Fluo-8 calcium, orexin A; Orexin/Hypocretin receptor type 1 (Homo sapiens), O43613; Fluo-8 calcium fluorescence; inhibition, % at 5 µM; actives 0.43% (n = 330,000); AID 434989, 2010;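 active means inhibition above its plate's threshold, mean inhibition of all tested compounds on the plate plus 3 SD, cut at about 37% in these data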;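 further: 0% = orexin A challenge wells and 100% = SB-334867-A antagonist wells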
CHO parental Ca: ATP-evoked calcium signal inhibitors, parental CHO, primary screen, counter-screen for OX1R antagonist project, cell-based, fluorescence, Fluo-8 calcium dye. parental CHO-K1, ATP-induced calcium, Fluo-8 fluorescence. inhibition, % at 5.6 µM. actives 0.63% (n = 330,000). AID 463079, 2010;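 active means inhibition above that plate's mean sample inhibition plus 3 SD, cut at about 26% in these data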;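 further: 0% = ATP-challenged DMSO wells and 100% = DMSO wells without ATP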
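Assay system: parental CHO cells; Read-out basis: percent inhibition of ATP-evoked calcium rise, normalized to controls; Benchmarks: ATP and no-ATP DMSO wells; Compound dosing: single nominal dose of 5.6 µM per compound; Signal: Fluo-8 calcium dye fluorescence; Also added: ATP as calcium-mobilizing challenge; Repeats: singlicate.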
OX1R antag-2: antagonists of human orexin 1 receptor (OX1R) | Orexin/Hypocretin receptor type 1 (Homo sapiens), O43613 | OX1R-expressing cells, FRET antagonist read-out | inhibition, % at 6.6 µM | actives 1.8% (n = 330,000) | AID 485270, 2010; in the data active means inhibition mostly above about 38%, no sharp cut-off; inactive means mostly below about 40%;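 further: 0% = agonist challenge alone and 100% = reference antagonist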
GPR7 antagonist: GPR7 receptor antagonists, primary screen, cell-based, fluorescence, single concentration. inhibition, % at 4.4 µM. GPR7-expressing cells, fluorescence antagonist assay. actives 1.1% (n = 290,000). Neuropeptides B/W receptor type 1 (Homo sapiens), P48145. AID 1861, 2009; in the data active means inhibition above about 16%, passing the limit was not always enough;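 further: cells stimulated with the agonist NPW; 0% = agonist with vehicle and 100% = vehicle without agonist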
TAAR1 ag: human TAAR1 agonists, primary screen, Fluo-8 calcium fluorescence, CHO RD-HGA16 cells; vehicle wells 0%, saturating PEA agonist 100%; AID 624467, 2012; Trace amine-associated receptor 1 (Homo sapiens), Q96RJ0; activation, % at 3 µM; actives 0.99% (n = 360,000);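 active means activation above the mean activation of all test compounds in the run plus 3 SD, cut at about 38% in these data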
Target sequence (Q96RJ0 whole entry, looked up): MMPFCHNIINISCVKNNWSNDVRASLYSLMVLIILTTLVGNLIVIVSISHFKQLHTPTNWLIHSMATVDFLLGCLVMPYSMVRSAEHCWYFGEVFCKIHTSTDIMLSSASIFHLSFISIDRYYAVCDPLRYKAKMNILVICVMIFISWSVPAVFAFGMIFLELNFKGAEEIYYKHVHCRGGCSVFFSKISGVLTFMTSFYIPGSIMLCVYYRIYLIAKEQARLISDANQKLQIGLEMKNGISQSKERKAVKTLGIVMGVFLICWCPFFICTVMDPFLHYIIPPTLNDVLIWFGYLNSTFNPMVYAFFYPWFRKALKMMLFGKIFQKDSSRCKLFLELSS
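System: CHO-derived RD-HGA16 cells with stable Gα16 and human TAAR1. Times: 17-24 h plating, Fluo-8 75 min 37 °C, 30 min RT. Measured by: calcium-sensitive Fluo-8 signal, excitation 470-495, emission 515-575 nm. Read-out basis: % activation relative to PEA EC100 response. Control set: DMSO and PEA EC100. Repeats: no replicates (n 1).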
TAAR1 antag: human TAAR1 antagonists, primary screen, Fluo-8 calcium fluorescence, CHO RD-HGA16 cells | Trace amine-associated receptor 1 (Homo sapiens), Q96RJ0 | inhibition, % at 3 µM | antagonist | actives 1.5% (n = 360,000);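 active means inhibition above a per-plate cutoff, the mean inhibition of test compounds on that plate plus 3 SD, cut at about 49% in these data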;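 further: 0% = DMSO plus EC80 beta-PEA response and 100% = DMSO alone without agonist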
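Assay system: RD-HGA16 CHO cells with stable hTAAR1 and Gα16 / Reagent: EC80 β-phenethylamine stimulus / Doses: 3 µM, single point / Timing: dye loading 75 min at 37 °C, then 30 min room temperature / Measured by: Fluo-8 intracellular calcium dye fluorescence, real-time kinetic reads / Controls: vehicle wells and EC80 agonist wells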
An asterisk follows results filed as active; nt = no result shown.

SMILES	OX1R antag-1	CHO parental Ca	OX1R antag-2	GPR7 antagonist	TAAR1 ag	TAAR1 antag
O=C(CN1C(=O)NC(c2ccccc2)(c2ccccc2)C1=O)NCc1ccc(F)cc1	21.4	-20.9	40.5*	nt	8.7	-4.7
COc1ccc(C2=NOC(Cn3nc(C(=O)NCc4cccc(C(F)(F)F)c4)cc3-c3ccccc3)C2)cc1 (stereo not given)	0.9	19.2	23.9	nt	10.8	54.8*
O=C(NCC1CC1)c1cc([N+](=O)[O-])cc([N+](=O)[O-])c1	-4.5	-8.0	54.4*	-7.7	11.0	-3.4
O=C(/C=C/c1cccc([N+](=O)[O-])c1)c1ccc([N+](=O)[O-])o1	8.6	5.3	59.3	nt	49.8*	68.0*
CCOC(=O)CN1C(=O)S/C(=C/c2ccc(O)c([N+](=O)[O-])c2)C1=O	-6.2	-7.2	56.5*	-2.6	7.1	7.4
COc1ccc(CCNC(=O)c2oc3ccccc3c2C)cc1	-29.3	-25.9	15.7	nt	4.0	8.6
CCC1(c2ccccc2)NC(=O)N(CC(=O)NCCN2C(=O)S/C(=C\c3cccnc3)C2=O)C1=O (stereo not given)	-13.0	-14.1	56.7*	nt	4.2	-23.5
C#Cc1cccc(Nc2nc(NC(C)C)nc3ccsc23)c1	nt	nt	nt	nt	2.3	35.1
CCOC(=O)N1CCN(C(=O)CNC(=O)c2ccc(Cl)cc2)CC1	-4.4	-9.7	-2.4	7.4	1.4	-23.5
COc1ccc(N)cc1CN1CCN(c2ncc(Cc3ccccc3)cn2)CC1	nt	nt	nt	nt	0.6	-8.5
Cc1ccc(N(C)S(=O)(=O)c2cccc(C(=O)OCC(=O)c3c(N)n(C)c(=O)n(C)c3=O)c2)cc1	9.7	9.5	26.9	nt	17.9	66.3*
Cc1cc(C(=O)Nc2ccc3c(c2)CCC3)ccc1[N+](=O)[O-]	13.0	-22.3	45.3*	nt	-3.1	-22.9
COc1ccc(C(CNC(=O)c2ccc(S(=O)(=O)Nc3ccccc3OC)cc2)N2CCCC2)cc1 (stereo not given)	nt	nt	nt	nt	11.0	11.5
Cc1c(C)[n+](=O)c2c(n1[O-])CCCCC2	-5.3	3.7	8.8	-0.8	5.7	0.6
Cc1cc(C(=O)N2CCC2(C)C(=O)Nc2cccc3c2CCCC3)nn1C (stereo not given)	nt	nt	nt	nt	0.9	-0.2
COc1cc(Nc2cc(C)n(-c3cc(OC)cc(OC)c3)c(=O)c2)cc(OC)c1	nt	nt	nt	nt	-1.5	17.0
CCOc1cc(/C=C2\SC(=S)N(Nc3ccccc3)C2=O)ccc1O	19.0	32.6	18.1	-0.3	51.4*	60.0*
CCOC(=O)c1cc(C)sc1NC(=O)CN1CCN(C(=O)c2ccco2)CC1	52.9*	87.1*	7.3	-21.5	41.6*	34.5
C#CCOCCOCCOCCNc1nc(N2CCOCC2)nc(N2CCN(C(=O)CCCCCCCCCCNC(=O)[C@@H]([C@H](C)CC)n3cc(CCCCCN)nn3)CC2)n1	-32.2	-20.8	38.0	nt	10.4	-1.5
C/C(=N\O)c1ccc(N2C(=O)C3CC=C(Cl)CC3C2=O)cc1 (stereo not given)	-2.9	-10.1	-1.1	-1.4	7.0	6.5
COc1ccccc1C(=O)Nc1nc(-c2ccc3c(c2)OCCO3)cs1	-43.0	-10.8	46.8*	-12.8	6.9	11.4
CCN1C(=O)c2ccc(C(=O)O)cc2C1=O	-6.2	2.9	22.6	-10.3	6.1	4.1
O=C(CNc1c(Br)cc(Br)cc1Br)NN=C1CCCCC1	-5.5	-9.4	-0.2	-13.4	nt	nt
O=C(c1cc(-c2ccc(Br)cc2)nc2ccccc12)N1CCN(c2ccccc2O)CC1	-28.5	-19.9	0.7	nt	4.0	54.7*
N#C/C(=C/C1=C(N2CCOCC2)C(=C/c2ccc(Cl)cc2)/CC1)C(=O)Nc1ccccc1F	nt	nt	nt	nt	3.8	0.7
C/C(N)=C(/C#N)C(=O)COC(=O)c1ccc(C#N)cc1	10.2	-3.0	19.4	-5.3	1.2	-8.7

Compound activity as filed in PubChem.
